Source: PubChem BioAssay
Shown are actives, neighbours in structure and some others; about 0.58% of the full set was active somewhere.
TRPML3 agonist: activates the human TRPML3 channel | activation, % at 3 µM | 0.29% of 220,000 active | HEK293 TRPML3-YFP, Fluo-8 calcium fluorescence; 100% = the carbachol control signal | AID 1448 | Q8TDD5;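 active means activation above its plate's cutoff, the mean activation of the plate's test wells plus 3 SD, cut at about 12% in these data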;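 further: 0% = DMSO only wells and 100% = carbachol wells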
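Material: TRPML3-YFP stable HEK293 cells | Dosing: One concentration, 3 µM nominal, 0.3% DMSO | Timing: 125 s total fluorescence read per well | Technique: Fluo-8 calcium dye fluorescence, ex 470-495, em 515-575 nm | Measure: Percent activation from peak-to-basal fluorescence ratio, scaled between DMSO and carbachol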
OXTR potentiate: human OXTR potentiation | activation, % at 3 µM | AID 2445 | CHO-OTR cells, Fluo-8 calcium fluorescence, potentiator mode; 0% = oxytocin EC15, 100% = EC100 | P30559 | 0.061% of 320,000 active;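 active means activation above that plate's cutoff, the mean activation of tested compounds plus 3 SD, cut at about 6.6% in these data, passing the limit was not always enough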;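 further: 100% uses oxytocin at 75 nM as the full agonist control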
Target sequence (P30559 whole entry, looked up): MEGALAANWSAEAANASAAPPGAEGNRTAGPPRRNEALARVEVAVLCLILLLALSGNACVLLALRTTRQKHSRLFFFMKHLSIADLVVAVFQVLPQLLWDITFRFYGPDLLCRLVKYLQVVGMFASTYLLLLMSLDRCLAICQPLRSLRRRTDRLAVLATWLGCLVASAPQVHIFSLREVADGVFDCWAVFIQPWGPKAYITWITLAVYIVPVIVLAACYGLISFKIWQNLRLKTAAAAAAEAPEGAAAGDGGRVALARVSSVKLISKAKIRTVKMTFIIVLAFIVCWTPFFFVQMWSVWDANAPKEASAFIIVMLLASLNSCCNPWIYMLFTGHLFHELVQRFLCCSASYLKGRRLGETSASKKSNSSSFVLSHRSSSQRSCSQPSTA
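System: human OTR in CHO cells / Also added: sub-maximal oxytocin, roughly EC15 / Control set: EC15 oxytocin low, 75 nM oxytocin high / Schedule: 6 min compound pre-incubation at room temperature, 100 s kinetic read / Compound: single-point 3.0 µM / Replication: singlicate / Technique: Fluo-8 calcium dye fluorescence / Read-out basis: % activation of max/min ratio relative to oxytocin controls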
OXTR agonist: human OXTR agonism. P30559. CHO-OTR cells, Fluo-8 calcium fluorescence; normalized: DMSO 0%, oxytocin 100%. activation, % at 3 µM. 0.32% of 320,000 active;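 active means activation above the mean of all tested compounds plus 3 SD, cutoff set per screening run, cut at about 20% in these data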;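 further: peak over basal fluorescence ratio from a 100 s FLIPR kinetic read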
zfTRPN1 agonist: zebrafish TRPN1 (NompC) channel agonism. 0.18% of 220,000 active. activation, % at 3 µM. AID 1424. HEK293 zebrafish TRPN1-YFP, Fluo-8 calcium fluorescence; 100% = response to 87 µM carbachol;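 active means activation above its plate's cutoff, the mean activation of test wells on that plate plus 3 SD, cut at about 19% in these data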;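 further: 0% = DMSO alone and 100% = 87 µM carbachol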
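System: zebrafish TRPN1-YFP in HEK293 cells / Dosing: 3 µM single point / Timing: dye loading 1 h at 37 °C, then 30 min room temperature / Signal: Fluo-8 calcium fluorescence, excitation 470-495 nm, emission 515-575 nm / Read-out basis: percent activation from peak over basal fluorescence ratio, control-normalized / Control set: high carbachol 87 µM, low DMSO alone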
V1R ag counter: counter-screen for oxytocin receptor agonists: human V1a receptor agonists. P37288. 0.25% of 320,000 active. CHO-V1R cells, Fluo-8 calcium fluorescence, agonist mode; 0% DMSO, 100% 3 nM vasopressin. activation, % at 3 µM;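 active means activation above the mean activation of all tested compounds plus 3 SD, per screening run, cut at about 20% in these data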;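 further: signal is peak over basal fluorescence ratio across a 100 second FLIPR read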
* = called active by the depositor.

Screening CSc1ccc(S(=O)(=O)NC2CC3CCC2C3)cc1 (stereo unspecified) returned OXTR potentiate -16, OXTR agonist -2 and V1R ag counter 0.
For CC(=O)c1ccc(NC(=S)NC(NC(=O)c2ccco2)C(Cl)(Cl)Cl)cc1 (stereo unspecified) the results were TRPML3 agonist 2, OXTR potentiate -24, OXTR agonist 61*, zfTRPN1 agonist 1 and V1R ag counter 38*.
`CCOc1ccc(NS(=O)(=O)c2ccc(NC(=S)NC(C)=O)cc2)cc1` gave TRPML3 agonist 5, OXTR potentiate -14, OXTR agonist 29*, zfTRPN1 agonist 17 and V1R ag counter 27*.
CCN1/C(=C/c2ccc3cc(C)ccc3[n+]2CC)Sc2cc(C)c(C)cc21 was read as TRPML3 agonist 20* and zfTRPN1 agonist 49*.
For Cn1nc(N2CCN(S(=O)(=O)c3ccccc3)CC2)c(=O)n(C)c1=O the results were OXTR potentiate 4, OXTR agonist 1 and V1R ag counter 1.
Screening CC(NC(=O)C1CCC(C(=O)NC(C)c2ccccc2)CC1)c1ccccc1 (stereo unspecified) returned OXTR potentiate -3, OXTR agonist 0 and V1R ag counter 1.
Screening O=C(COc1ccccc1Cl)Nc1ccc2oc(=O)ccc2c1 returned OXTR potentiate -3, OXTR agonist 2 and V1R ag counter 5.
For Cc1ccc(C(=O)NC(=S)NNC(=O)c2ccc([N+](=O)[O-])cc2)cc1 the results were OXTR potentiate -7, OXTR agonist 10 and V1R ag counter 4.
CCOc1ccc(-c2c(C(=O)N/N=C(\C)c3ccco3)nnn2-c2nonc2N)cc1 was read as OXTR potentiate -19, OXTR agonist 26* and V1R ag counter 23*.
O=C(c1ccc([N+](=O)[O-])cc1)N(Cc1ccc(Br)cc1)N1C(=O)CCCC1=O was read as TRPML3 agonist 95*, OXTR potentiate -7, OXTR agonist 2, zfTRPN1 agonist 47* and V1R ag counter 1.
CCOc1ccccc1C(=O)NCC(=O)NNC(=O)CN(C)S(=O)(=O)c1ccc(Cl)cc1 was read as OXTR potentiate 1, OXTR agonist -1 and V1R ag counter -1.
`Cc1cc(C)c(O)c(NC(=S)NC(=O)Cc2ccccc2)c1` gave OXTR potentiate -20, OXTR agonist 31* and V1R ag counter 29*.
`C=C1C(=O)C=C2CN(C(=O)c3ccccc3)[C@@](Cc3ccc(F)cc3)(C(=O)OC)[C@@H]12` gave TRPML3 agonist 5, OXTR potentiate -17, OXTR agonist 69*, zfTRPN1 agonist 37* and V1R ag counter 81*.
For O=C(COc1ccccc1/C=C\c1nc(O)c([N+](=O)[O-])c(=O)[nH]1)Nc1ccccc1 the results were TRPML3 agonist 138* and zfTRPN1 agonist 321*.
For Cc1ccc(NC(=O)CN(C)C(=O)Cn2ccsc2=N)cc1 the results were TRPML3 agonist 1, OXTR potentiate 0, OXTR agonist 0, zfTRPN1 agonist 1 and V1R ag counter 1.
Screening COc1ccc(OCc2cc(C(=O)N3CCOCC3)no2)c(Cl)c1 returned OXTR potentiate -7, OXTR agonist 0 and V1R ag counter 2.
For Cc1ccc(-c2noc(CCC(=O)NCCCN3CCN(c4cccc(Cl)c4)CC3)n2)cc1 the results were TRPML3 agonist 2, OXTR potentiate -21, OXTR agonist 31*, zfTRPN1 agonist 2 and V1R ag counter 21*.
`O=C1N/C(=N\S(=O)(=O)c2ccccc2)S/C1=C\c1cc([N+](=O)[O-])ccc1O` gave OXTR potentiate -17, OXTR agonist 25* and V1R ag counter 20*.
Screening CCN(CC)S(=O)(=O)c1ccc(C(=O)NCCOC(=O)c2ccc(F)cc2F)cc1 returned OXTR potentiate -6, OXTR agonist 6 and V1R ag counter 5.
Cn1nnnc1SCC(=O)c1ccc(Br)s1 was read as TRPML3 agonist 0, OXTR potentiate -3, OXTR agonist 1, zfTRPN1 agonist 1 and V1R ag counter -1.
Screening O=C(Nc1ccc(S(=O)(=O)Nc2ccccc2)cc1)c1ccc(CN2CCOCC2)cc1 returned TRPML3 agonist 7, OXTR potentiate -16, OXTR agonist 9, zfTRPN1 agonist 20* and V1R ag counter 10.
Screening COc1ccccc1-n1c(=O)oc2ccc(Cl)cc2c1=O returned TRPML3 agonist 12*, OXTR potentiate -20, OXTR agonist 12, zfTRPN1 agonist 24* and V1R ag counter 12.
Screening Cc1cccc(NC(=O)C2(c3ccccc3)CCOCC2)c1 returned TRPML3 agonist 1, OXTR potentiate -5, OXTR agonist -2, zfTRPN1 agonist 0 and V1R ag counter -1.
For CCOC(=O)C1CCCN(C(=O)Cn2ncc3c([nH]c4ccccc43)c2=O)C1 (stereo unspecified) the results were OXTR potentiate -4, OXTR agonist 2 and V1R ag counter 4.
Screening Cc1ccc(C(=O)NCCOc2ccc(Cl)cc2)cc1 returned OXTR potentiate 6, OXTR agonist -1 and V1R ag counter -2.
For O=C1/C(=C\c2cc([N+](=O)[O-])ccc2O)SC(=S)N1Cc1ccc(Cl)cc1 the results were OXTR potentiate -25, OXTR agonist 96* and V1R ag counter 67*.
N=c1oc2c3c4c(cc2cc1C(=O)Nc1ccccc1)CCCN4CCC3 was read as TRPML3 agonist 1, OXTR potentiate -21, OXTR agonist 112*, zfTRPN1 agonist 3 and V1R ag counter 60*.
`CN(C(=O)CN1C(=O)c2ccccc2S1(=O)=O)C1CCCCC1` gave OXTR potentiate 1, OXTR agonist 1 and V1R ag counter 0.
Cc1ccc(NS(=O)(=O)c2ccc(C(=O)NCc3ccccn3)cc2)cc1 was read as OXTR potentiate -16, OXTR agonist 25* and V1R ag counter 31*.
For CC(C)N(C(=O)Cn1cc(S(=O)(=O)CC(=O)Nc2ccccc2)c2ccccc21)C(C)C the results were OXTR potentiate -3, OXTR agonist -2 and V1R ag counter 0.
CCOc1ccc(/C=N/NC(=O)c2nnn(-c3nonc3N)c2-c2cccs2)cc1 was read as OXTR potentiate -11, OXTR agonist 35* and V1R ag counter 22*.
